Sampled rows, rich in hits. Any-hit rate of the full collection: about 5.8%.
ROMK primary = modulates human ROMK potassium channel activity. B-score at 10 µM. AID 1918. Tet-inducible ROMK, thallium flux fluorescence; actives lie on both sides. 130,000 tested, 2% active. P48048;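 active = signal ratio slope over the read window, or its plate-corrected B-score, at least 3 SD from the plate mean, either direction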;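 also: B-score of the F/F0 ratio slope over 7 to 12 s after thallium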
Target sequence (P48048 whole entry, looked up): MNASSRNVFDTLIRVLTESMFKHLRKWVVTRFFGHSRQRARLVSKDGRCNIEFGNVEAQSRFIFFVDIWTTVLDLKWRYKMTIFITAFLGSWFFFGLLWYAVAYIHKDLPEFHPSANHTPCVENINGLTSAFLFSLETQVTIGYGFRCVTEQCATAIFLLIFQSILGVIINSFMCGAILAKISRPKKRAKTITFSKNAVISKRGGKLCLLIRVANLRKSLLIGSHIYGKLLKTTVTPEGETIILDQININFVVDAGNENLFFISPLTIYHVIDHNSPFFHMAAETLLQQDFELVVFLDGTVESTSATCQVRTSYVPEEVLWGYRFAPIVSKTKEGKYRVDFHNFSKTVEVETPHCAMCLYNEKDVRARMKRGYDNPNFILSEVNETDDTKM
KCC2 mod = modulates chloride dependent transport by human KCC2 | Q9H2X9 | KCC2 cells, thallium flux FluoZin-2 fluorescence | B-score of Tl+ flux slope (higher = more flux/activation; lower = inhibition) at 10 µM | 190,000 tested, 2.2% active | AID 1456;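 active = thallium flux slope and its plate-corrected score both differing from the plate sample mean at a set confidence after two filtering rounds, in either direction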;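 also: slope of fluorescence scaled to starting intensity during 10 to 20 s after thallium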
p47phox inh = inhibitors of human p47phox binding | P14598 | p47phox/p22phox peptide binding, fluorescence polarization, 2 h | inhibition, % at 24.7 µM | 220,000 tested, 0.53% active | AID 1274;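 active = inhibition above about 30%, limit read from the data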;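 also: 0% = p47phox with labelled peptide and 100% = labelled peptide alone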
RBBP9 inhibitor = blocks human serine hydrolase RBBP9; recombinant RBBP9, FP-Rh probe fluorescence polarization; O75884; inhibition, % at 7.94 µM; 220,000 tested, 0.2% active;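 active = inhibition above the campaign mean of all tested compounds plus 3 SD, cut at about 14% in these data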;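 also: plate controls were DMSO wells with RBBP9 for no effect and wells lacking RBBP9 protein for full effect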
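Assay system: recombinant human RBBP9; Reagent: Serine-hydrolase probe FP-Rh, 375 nM pre-mixing; Doses: 7.94 µM single dose, 0.794% DMSO; Incubation: 30 min then 45 min, 25 °C; Detection: fluorescence polarization (mP), excitation 525 nm, emission 598 nm; Evaluation: percent inhibition from mP, scaled between DMSO and no-protein wells.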
14-3-3 Bad inh = disrupts binding of bovine 14-3-3 zeta to phospho-Bad peptide | P63103 | TR-FRET 14-3-3zeta/Dy647-pBad peptide displacement, 1 h | inhibition, % at 21.7 µM | 220,000 tested, 0.71% active;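 active = inhibition above about 70%, limit read from the data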;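 also: 0% = full 14-3-3 plus peptide FRET controls and 100% = background without 14-3-3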
Target sequence (P63103 whole entry, looked up): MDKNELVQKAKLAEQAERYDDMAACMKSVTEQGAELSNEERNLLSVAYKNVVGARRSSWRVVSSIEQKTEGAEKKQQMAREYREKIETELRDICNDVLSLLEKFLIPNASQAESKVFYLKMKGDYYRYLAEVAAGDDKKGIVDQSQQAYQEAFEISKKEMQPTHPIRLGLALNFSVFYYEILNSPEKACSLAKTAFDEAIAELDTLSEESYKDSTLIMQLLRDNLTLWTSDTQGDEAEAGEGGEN
WT yeast gro inh = growth inhibition of WT yeast, mitochondrial fusion screen; mitochondrial fusion phenotypic screen, WT strain; inhibition, % at 10 µM; 190,000 tested, 2.1% active; AID 1362; in the data active = inhibition above about 58%; tested in S. cerevisiae
The depositor's hits bear a star; nt = no result given; [ ] = remark or other dose.

SMILES	ROMK primary	KCC2 mod	p47phox inh	RBBP9 inhibitor	14-3-3 Bad inh	WT yeast gro inh
CON/C=N/C(=S)Nc1ncc(C(F)(F)F)cc1Cl	5.37*	74.6*	-12.3	-0.1	-8.7	12.1
Cc1ccc(OCC(=O)Nc2ccccc2F)cc1C	-0.465	-0.144	-3.9	-11.8	1.1	14.4
CCOC(=O)CSc1nc2sc3c(c2c(=O)n1C1CCCCC1)CCN(C)C3	-3.52*	0.187	-14.9	-7.3	1.0	-6.5
OC1(c2cccc(C(F)(F)F)c2)CCN(c2ccc(-c3ccccc3)nn2)CC1	nt	0.00571	-8.1	-4.6	2.4	-25.2
Cc1nc(NC(N)=S)sc1C(=O)Nc1ccccc1	nt	-0.894	-5.3	-2.0	-3.7	-1.4
COc1cc(CCC(C)=O)ccc1OC(=O)c1c(F)cccc1Cl	nt	nt	-5.1	1.8	-3.9	nt
CCOC(=O)c1c(C)n(C)c2cc([N+](=O)[O-])c(O)c([N+](=O)[O-])c12	nt	-0.239	-4.7	-4.4	-5.8	nt
NNc1nc2c(Cl)c(Cl)ccc2s1	-0.25	-0.725	2.1	12.4	-27.0	77.7*
CCCCNC(=O)Oc1c(Br)cc2sc(=O)oc2c1Br	-0.344	-0.206	2.5	21.2*	-4.0	nt
CC(C)n1c2ccccc2c2cc([N+](=O)[O-])ccc21	0.896	0.246	-20.9	-9.3	4.0	6.5
CN(C)CCN(C)Cc1ccccc1Sc1cccc2ccccc12	-1.87	-0.0403	-9.8	-8.2	26.2	50.4
CCN(CC)CCNC(=S)Nc1ccc(F)cc1	0.788	-0.767	5.7	-7.7	-4.4	7.0
COc1ccc(CNC(=O)c2csc(Cc3ccc(OC)cc3)n2)cc1	nt	nt	-7.3	-2.9	-3.8	14.7
Cc1ccc(NC(=O)CN2C(=O)S/C(=C/c3ccc(-c4cccc(C(=O)O)c4)o3)C2=O)cc1	-1.18	0.0799	-22.6	1.9	88.2*	-5.5
Fc1ccc(CNC(=S)Nc2cccc(C(F)(F)F)c2)cc1	0.374	0.0514	-12.8	-5.6	-9.2	58.5*
CCCS(=O)(=O)N1CCCC(C(=O)c2ccccc2OC)C1 (centres undefined)	1.16	-0.194	5.9	-8.8	-5.4	-7.8
N#Cc1c(-c2ccccc2)nc(SCC(=O)Nc2ccccc2)[nH]c1=O	0.676	-4.76*	1.5	-8.1	-4.5	1.4
O=C1/C(=C/c2cccs2)SC(=S)N1c1ccccc1	nt	0.862	-4.5	-2.1	-5.4	6.7
CCOc1ccc(NC(=O)CSc2nnc(CNC(=O)c3ccco3)o2)cc1	-0.00974	-0.328	-12.9	-9.0	-16.0	-7.0
O=C(c1ccc2ccccc2c1)C1CCCN(S(=O)(=O)c2cccnc2)C1 (centres undefined)	-1.8	-2.54	-15.0	-4.8	-8.8	8.6
CCOC(=O)C1C(c2ccc(O)c(O)c2)NC(=S)NC1(O)C(F)(F)F (centres undefined)	0	-0.404	-9.9	-8.6	-18.4	-33.8
CC1C(c2ccccc2)N(C)C(c2ccccc2)C(C)C1(O)C#Cc1ccccc1 (centres undefined)	nt	0.894	-21.0	-6.8	10.1	75.2*
CS(=O)(=O)c1ccc(C(=O)Nc2ccc(N3CCOCC3)cc2)c(Cl)c1	0.0502	-0.00841	0.8	0.1	-8.6	-13.1
CCOC(=S)SCC(=O)Nc1nc(-c2ccccc2)cs1	nt	0.734	-2.8	-10.0	-6.9	79.8*
CCCCc1noc(-c2c(-c3ccccc3Cl)noc2C)n1	nt	-0.143	-0.7	-2.1	12.3	53.2
SMILES	ROMK primary	KCC2 mod	p47phox inh	RBBP9 inhibitor	14-3-3 Bad inh	WT yeast gro inh
O=C(NC(=S)N1CCCc2ccccc21)c1ccc(Cl)cc1	-0.0855	56.5*	-0.8	-9.3	-3.8	47.8
O=C(c1ccc(Cl)cc1)c1cn[nH]c1-c1ccccc1O	0.134	-3.55	-4.0	1.1	6.1	-5.4
Cc1cc(-c2ccccc2)nc2cc(C(=O)N(Cc3ccccc3)Cc3ccccc3)nn12	nt	-1.53	-12.6	-13.6	-17.7	74.9*
CCc1ccccc1NC(=O)C1C(c2ccccc2)C1(Cl)Cl (centres undefined)	nt	-0.165	-7.0	2.5	-0.5	80.7*
O=C(COC(=O)c1ccc2c(c1)C(=O)N(c1cccc3ncccc13)C2=O)c1ccc(Cl)cc1	0.00437	-0.0204	56.2*	-0.2	74.9*	-22.1
O=C1CC(=C(c2ccccc2)c2ccccc2)C(=O)N1CCCCN1CCN(c2ccccc2)CC1	0.0303	0.0819	-70.0	-5.5	76.2*	26.2
CCCCNC(=O)CC(NS(=O)(=O)c1ccc(C)cc1)c1ccco1 (centres undefined)	nt	nt	-8.6	-3.6	9.0	-17.4
Cc1ccc(Cl)c(OCCCN(C)Cc2ccccc2)c1	nt	-0.343	7.3	-3.1	71.9*	nt
CCCCNc1nc2c(S(=O)(=O)c3ccccc3)nnn2c2ccccc12	0.766	0.00667	-6.5	-2.5	-25.9	-9.6
COC(=O)c1ccc(/C=N/OCC(=O)NCc2ccc(F)cc2)cc1	0.9	-1.87	2.1	2.5	0.5	9.5
COc1ccc(CCCC(=O)N/N=C\c2cccs2)cc1	nt	-0.00369	-2.6	-4.3	97.3*	-1.7
CN(c1ccc(OCC(=O)N2CCOCC2)cc1)S(=O)(=O)c1ccc(Cl)cc1	-1.34	-0.941	-0.8	0.0	-4.3	13.6
COc1ccc(NC(=S)N/N=C/c2cccn2Cc2ccc(F)cc2Cl)cc1	1.35*	3.8*	-9.8	-0.6	-7.4	38.8
CC(C)(C)C(=O)NNC(=O)c1cnccn1	nt	-0.0251	5.1	4.1	-9.9	nt
C/C(=N\NC(=S)NCc1ccccc1)c1ccc(Br)cc1	0.668	1.6	-21.0	0.5	-5.9	71.5*
CN(C(=O)c1cc(-n2cnnc2)ccc1Cl)c1ccccc1	nt	1.05	-17.5	-12.1	5.3	10.1
O=C1c2cnc3nc(SCc4ccccc4)nn3c2CC2c3ccccc3CCN12 (centres undefined)	0.159	-0.272	1.7	-3.5	12.3	80.5*
C=CCNC(=S)Nc1sc2c(c1C(=O)OCC)CC(C)(CC)OC2 (centres undefined)	nt	22.1*	-10.1	-6.6	-2.9	4.1
CN(C)c1cc[n+](CC(=O)Nc2cc(C(F)(F)F)ccc2Cl)cc1	nt	-0.0428	-17.9	-8.5	1.4	nt
CC(C)N(C(=O)CSc1ncnc2sc(-c3ccccc3)cc12)C(C)C	1.31	7.06*	-37.3	-2.4	-9.0	4.2
Clc1ccccc1-c1nc(-c2ccncc2)no1	nt	-0.713	-11.8	-10.1	72.9*	nt
COc1ccc(NCc2nc3ccccc3n2CCOc2ccc(C)cc2)cc1	-0.999	-2.6	-24.1	-3.1	-13.4	71.4*
CCc1ccc(C2=CC(c3cc(Br)ccc3F)n3ncnc3N2)cc1 (centres undefined)	nt	0.459	-5.3	2.0	-3.5	65.3*
Clc1cccc(Cl)c1-c1noc(CN2CCOCC2)n1	nt	1.27	-8.4	-1.9	1.9	nt
CCOC(=O)N1CCN(C(=O)CSCC(=O)Nc2nc(-c3ccc(-c4ccccc4)cc3)cs2)CC1	nt	-0.194	61.8*	-7.3	16.2	30.9
O=C(NCCCN1CCCCCC1)c1ccc(CS(=O)(=O)Cc2ccccc2F)o1	nt	-0.0141	89.0*	-7.4	-97.2	6.4
